Experimental data as given in ChEMBL document CHEMBL1146085, “Nanomolar inhibitors of the peptidyl prolyl cis/trans isomerase Pin1 from combinatorial peptide libraries” (J Med Chem, 2006).
Where a SMILES comes first, the peptide text is derived from it. [ ]: non-standard residue; d: D form. The star is where a group is joined. dalloThr(PO3H2) = C[C@@H](OP(=O)(O)O)[C@@H](N)C(=O)O; alloThr(PO3H2) = C[C@H](OP(=O)(O)O)[C@H](N)C(=O)O; Biotin = O=C1N[C@H]2[C@H](CS[C@H]2CCCCC(=O)*)N1; Phe(4-tBu) = CC(C)(C)c1ccc(C[C@H](N)C(=O)O)cc1; Bip = N[C@@H](Cc1ccc(-c2ccccc2)cc1)C(=O)O; pT = C[C@@H](OP(=O)(O)O)[C@H](N)C(=O)O; 2Nal = N[C@@H](Cc1ccc2ccccc2c1)C(=O)O; Bta = N[C@@H](Cc1csc2ccccc12)C(=O)O; Tic = O=C(O)[C@@H]1Cc2ccccc2CN1; 2Thi = N[C@@H](Cc1cccs1)C(=O)O; Cha = N[C@@H](CC1CCCCC1)C(=O)O; Tle = CC(C)(C)[C@H](N)C(=O)O; Pip = O=C(O)[C@@H]1CCCCN1; NMeA = CN[C@@H](C)C(=O)O

Legend:
[1] = target: T1, Peptidyl-prolyl cis-trans isomerase NIMA-interacting 1 (Homo sapiens, UniProt Q13526); assay: Inhibition of human Pin1 PPIase Activity by protease free PPIase assay
In short: (§1)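 Protease-free PPIase assay using Abz-Ala-Glu-Pro-Phe-NH-Np as substrate in 35 mM HEPES, pH 7.8, at 10 °C. Ki derived from concentration-dependent measurement of remaining Pin1 activity.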

[2] = target: cAMP-dependent protein kinase (PKA) (Homo sapiens) (UniProt P22694+P17612+P22612); assay: Inhibition of PKA at 500 uM; assay type: protein assay
[3] = Inhibition of PP1 at 500 uM
[4] = target: Peptidyl-prolyl cis-trans isomerase A (Homo sapiens) (UniProt P62937); assay: Inhibition of Cyp18 at 500 uM
Sequence of Peptidyl-prolyl cis-trans isomerase A (Homo sapiens) (P62937 whole entry, looked up): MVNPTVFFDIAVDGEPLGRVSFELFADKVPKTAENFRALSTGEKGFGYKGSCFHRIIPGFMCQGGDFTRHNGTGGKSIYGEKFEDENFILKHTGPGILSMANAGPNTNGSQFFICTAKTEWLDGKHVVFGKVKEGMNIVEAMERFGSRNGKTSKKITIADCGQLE

[5] = target: Mitogen-activated protein kinase 1 (Homo sapiens) (UniProt P28482); assay: Inhibition of ERK2 at 500 uM
Sequence of Mitogen-activated protein kinase 1 (Homo sapiens) (P28482 whole entry): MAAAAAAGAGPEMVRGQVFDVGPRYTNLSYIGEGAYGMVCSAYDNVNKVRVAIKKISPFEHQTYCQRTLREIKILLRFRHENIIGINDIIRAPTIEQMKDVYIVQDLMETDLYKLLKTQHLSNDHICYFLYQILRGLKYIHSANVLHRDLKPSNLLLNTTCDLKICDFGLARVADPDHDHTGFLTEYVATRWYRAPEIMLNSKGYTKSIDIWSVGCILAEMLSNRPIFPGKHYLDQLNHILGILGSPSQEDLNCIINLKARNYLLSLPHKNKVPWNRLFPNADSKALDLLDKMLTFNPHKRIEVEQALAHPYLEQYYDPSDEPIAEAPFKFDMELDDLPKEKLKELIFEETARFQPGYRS

[6] = target: Protein kinase C (PKC) (Homo sapiens) (UniProt O94806+P41743+P17252+P05129+Q05655+P05771+Q05513+Q02156+P24723+Q15139+Q04759); assay: Inhibition of PKC at 500 uM; assay type: protein assay
[7] = target: Peptidyl-prolyl cis-trans isomerase NIMA-interacting 4 (Homo sapiens) (UniProt Q9Y237); assay: Inhibition of Par14 at 500 uM
Sequence of Peptidyl-prolyl cis-trans isomerase NIMA-interacting 4 (Homo sapiens) (Q9Y237 whole entry): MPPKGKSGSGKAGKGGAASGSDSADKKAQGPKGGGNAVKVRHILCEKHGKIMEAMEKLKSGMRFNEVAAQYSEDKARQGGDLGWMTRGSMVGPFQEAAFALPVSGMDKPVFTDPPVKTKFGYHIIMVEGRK

[8] = target: Serine/threonine protein phosphatase PP2B-alpha catalytic subunit (Homo sapiens) (UniProt P16298); assay: Inhibition of PP2B at 500 uM
[9] = target: Peptidyl-prolyl cis-trans isomerase FKBP1A (Homo sapiens) (UniProt P62942); assay: Inhibition of FKBP12 at 500 uM
Sequence of Peptidyl-prolyl cis-trans isomerase FKBP1A (Homo sapiens) (P62942 whole entry): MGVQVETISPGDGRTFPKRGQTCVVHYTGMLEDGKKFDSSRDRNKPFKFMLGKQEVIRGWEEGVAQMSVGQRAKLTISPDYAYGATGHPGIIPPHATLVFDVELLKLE

[10] = Inhibition of PP2A at 500 uM
HeLa [11] = assay: Stability in HeLa cells after 5 hrs incubation; assay type: ADME, cell-based; details: human
In short: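 Peptide incubated 5 h in whole HeLa cell lysate without phosphatase or protease inhibitors. Biotin-conjugated species pulled down on streptavidin Sepharose and analysed by mass spectrometry. Separately, 5 µM peptide analysed by capillary electrophoresis in 50 mM sodium phosphate, pH 7.0, detected at 220 nm, against a reference sample in buffer alone.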

HeLa [12] = assay: Cell cycle arrest in HeLa cells by accumulation at G2/M phase; assay type: functional, cell-based; details: Homo sapiens
In short: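 HeLa cells loaded with inhibitor or its nonphosphorylated derivative by electroporation at varying concentrations, then cultured 3 days at 37 °C. DNA content measured by flow cytometry to give cell cycle phase fractions. Intracellular inhibitor level measured after cell lysis and centrifugation by reverse-phase HPLC of the supernatant against a standard curve.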

[13] = system: Peptidyl-prolyl cis-trans isomerase NIMA-interacting 1 (Homo sapiens), Q13526 [C113A]; assay: Residual PPIase activity of human GST-Pin1 C113A
[14] = target: T1, Peptidyl-prolyl cis-trans isomerase NIMA-interacting 1; assay: Residual PPIase activity of human GST-Pin1 69A
[15] = system: Peptidyl-prolyl cis-trans isomerase NIMA-interacting 1 (Homo sapiens), Q13526 [S154F]; assay: Residual PPIase activity of human GST-Pin1 S154F
[16] = system: Peptidyl-prolyl cis-trans isomerase NIMA-interacting 1 (Homo sapiens), Q13526 [S67E]; assay: Residual PPIase activity of human GST-Pin1 S67E
[17] = target: T1, Peptidyl-prolyl cis-trans isomerase NIMA-interacting 1; assay: Residual PPIase activity of human GST-Pin1
[18] = system: Peptidyl-prolyl cis-trans isomerase NIMA-interacting 1 (Homo sapiens), Q13526 [H59A]; assay: Residual PPIase activity of human GST-Pin1 H59A
[19] = target: T1, Peptidyl-prolyl cis-trans isomerase NIMA-interacting 1; assay: Residual PPIase activity of human GST-Pin1 R68
[20] = system: Peptidyl-prolyl cis-trans isomerase NIMA-interacting 1 (Homo sapiens), Q13526 [K63A]; assay: Residual PPIase activity of human GST-Pin1 K63A
[21] = system: Peptidyl-prolyl cis-trans isomerase NIMA-interacting 1 (Homo sapiens), Q13526 [S16E]; assay: Residual PPIase activity of human GST-Pin1 S16E by protease free PPIase assay; in short: as §1

CC(=O)N[C@@H](Cc1ccccc1)C(=O)N[C@H](C(=O)N1CCCC[C@@H]1C(=O)N[C@@H](Cc1ccc2ccccc2c1)C(=O)N[C@@H](CCC(N)=O)C(N)=O)[C@H](C)OP(=O)(O)O
Ki [1]: 0.547 µM

CC(=O)N[C@@H](CCCCNC(=O)CCCC[C@@H]1SC[C@@H]2NC(=O)N[C@@H]21)C(=O)N[C@@H](C)C(=O)N[C@@H](C)C(=O)N[C@@H](Cc1ccc2ccccc2c1)C(=O)N[C@H](C(=O)N1CCC[C@H]1C(=O)N[C@H](C(=O)N[C@@H](CCC(N)=O)C(N)=O)C(C)(C)C)[C@H](C)OP(=O)(O)O (Ac-K(Biotin)AA[2Nal][alloThr(PO3H2)]P[Tle]Q-NH2)
IC50 [1]: > 50 µM

CC(=O)N[C@@H](CCCCNC(=O)CCCC[C@@H]1SC[C@@H]2NC(=O)N[C@@H]21)C(=O)N[C@@H](C)C(=O)N[C@@H](C)C(=O)N[C@@H](Cc1cccs1)C(=O)N[C@H](C(=O)N(C)[C@@H](C)C(=O)N[C@@H](Cc1ccc2ccccc2c1)C(=O)N[C@@H](CCC(N)=O)C(N)=O)[C@H](C)OP(=O)(O)O (Ac-K(Biotin)AA[2Thi][alloThr(PO3H2)][NMeA][2Nal]Q-NH2)
IC50 [1]: 15 µM

CC(=O)N[C@@H](CCCCNC(=O)CCCC[C@@H]1SC[C@@H]2NC(=O)N[C@@H]21)C(=O)N[C@@H](C)C(=O)N[C@@H](C)C(=O)N[C@@H](Cc1ccc(C(C)(C)C)cc1)C(=O)N[C@H](C(=O)N1Cc2ccccc2C[C@H]1C(=O)N[C@@H](Cc1csc2ccccc12)C(=O)N[C@@H](CCC(N)=O)C(N)=O)[C@H](C)OP(=O)(O)O (Ac-K(Biotin)AA[Phe(4-tBu)][alloThr(PO3H2)][Tic][Bta]Q-NH2)
IC50 [1]: 8 µM

CC(=O)N[C@@H](CCCCNC(=O)CCCC[C@@H]1SC[C@@H]2NC(=O)N[C@@H]21)C(=O)N[C@@H](C)C(=O)N[C@@H](C)C(=O)N[C@@H](Cc1ccc(-c2ccccc2)cc1)C(=O)N[C@H](C(=O)N1CCC[C@H]1C(=O)N[C@@H](Cc1csc2ccccc12)C(=O)N[C@@H](CCC(N)=O)C(N)=O)[C@H](C)OP(=O)(O)O (Ac-K(Biotin)AA[Bip][alloThr(PO3H2)]P[Bta]Q-NH2)
IC50 [1]: 15 µM

CC(=O)N[C@@H](CCCCNC(=O)CCCC[C@@H]1SC[C@@H]2NC(=O)N[C@@H]21)C(=O)N[C@@H](C)C(=O)N[C@@H](C)C(=O)N[C@@H](Cc1ccccc1)C(=O)N[C@H](C(=O)N(C)[C@@H](C)C(=O)N[C@@H](Cc1csc2ccccc12)C(=O)N[C@@H](CCC(N)=O)C(N)=O)[C@H](C)OP(=O)(O)O (Ac-K(Biotin)AAF[alloThr(PO3H2)][NMeA][Bta]Q-NH2)
IC50 [1]: 20 µM

CC(=O)N[C@@H](CCCCNC(=O)CCCC[C@@H]1SC[C@@H]2NC(=O)N[C@@H]21)C(=O)N[C@@H](C)C(=O)N[C@@H](C)C(=O)N[C@@H](Cc1ccc2ccccc2c1)C(=O)N[C@H](C(=O)N1CCC[C@H]1C(=O)N[C@@H](CC1CCCCC1)C(=O)N[C@@H](CCC(N)=O)C(N)=O)[C@H](C)OP(=O)(O)O (Ac-K(Biotin)AA[2Nal][alloThr(PO3H2)]P[Cha]Q-NH2)
IC50 [1]: > 50 µM

CC(=O)N[C@@H](CCCCNC(=O)CCCC[C@@H]1SC[C@@H]2NC(=O)N[C@@H]21)C(=O)N[C@@H](C)C(=O)N[C@@H](C)C(=O)N[C@@H](Cc1csc2ccccc12)C(=O)N[C@@H](C(=O)N1CCCC[C@H]1C(=O)N[C@@H](Cc1ccc2ccccc2c1)C(=O)N[C@@H](CCC(N)=O)C(N)=O)[C@@H](C)OP(=O)(O)O (Ac-K(Biotin)AA[Bta][dalloThr(PO3H2)][Pip][2Nal]Q-NH2)
inhibition [2]: < 10%
inhibition [3]: < 10%
inhibition [4]: < 10%
inhibition [5]: < 10%
inhibition [6]: < 10%
inhibition [7]: < 10%
inhibition [8]: < 10%
Ki [1]: 0.0012 µM
inhibition [9]: < 10%
inhibition [10]: < 10%

CC(=O)N[C@@H](Cc1csc2ccccc12)C(=O)N[C@H](C(=O)N1CCCC[C@@H]1C(=O)N[C@@H](Cc1ccc2ccccc2c1)C(=O)N[C@@H](CCC(N)=O)C(N)=O)[C@@H](C)OP(=O)(O)O
Ki [1]: 0.258 µM

CC(=O)N[C@@H](Cc1ccccc1)C(=O)N[C@@H](C(=O)N1CCCC[C@H]1C(=O)N[C@@H](Cc1ccc2ccccc2c1)C(=O)N[C@@H](CCC(N)=O)C(N)=O)[C@H](C)OP(=O)(O)O
Activity (HeLa [11]): Stable

CC(=O)N[C@@H](CCCCNC(=O)CCCC[C@@H]1SC[C@@H]2NC(=O)N[C@@H]21)C(=O)N[C@@H](C)C(=O)N[C@@H](C)C(=O)N[C@@H](Cc1csc2ccccc12)C(=O)N[C@H](C(=O)N1CCC[C@H]1C(=O)N[C@@H](CC1CCCCC1)C(=O)N[C@@H](CCC(N)=O)C(N)=O)[C@@H](C)OP(=O)(O)O (Ac-K(Biotin)AA[Bta][pT]P[Cha]Q-NH2)
IC50 [1]: > 50 µM

CC(=O)N[C@@H](CCCCNC(=O)CCCC[C@@H]1SC[C@@H]2NC(=O)N[C@@H]21)C(=O)N[C@@H](C)C(=O)N[C@@H](C)C(=O)N[C@@H](CC1CCCCC1)C(=O)N[C@H](C(=O)N1Cc2ccccc2C[C@H]1C(=O)N[C@@H](Cc1ccc2ccccc2c1)C(=O)N[C@@H](CCC(N)=O)C(N)=O)[C@H](C)OP(=O)(O)O (Ac-K(Biotin)AA[Cha][alloThr(PO3H2)][Tic][2Nal]Q-NH2)
IC50 [1]: 25 µM

CC(=O)N[C@@H](Cc1ccccc1)C(=O)N[C@@H](C(=O)N1CCCC[C@@H]1C(=O)N[C@@H](Cc1ccc2ccccc2c1)C(=O)N[C@@H](CCC(N)=O)C(N)=O)[C@H](C)OP(=O)(O)O
inhibition [2]: < 10%
inhibition [3]: < 10%
inhibition [4]: < 10%
inhibition [5]: < 10%
inhibition [6]: < 10%
inhibition [7]: < 10%
Activity (HeLa [12]): Dose-dependent effect
inhibition [8]: < 10%
inhibition [9]: < 10%
inhibition [10]: < 10%

CC(=O)N[C@@H](CCCCNC(=O)CCCC[C@@H]1SC[C@@H]2NC(=O)N[C@@H]21)C(=O)N[C@@H](C)C(=O)N[C@@H](C)C(=O)N[C@@H](CC1CCCCC1)C(=O)N[C@H](C(=O)N(C)[C@@H](C)C(=O)N[C@@H](Cc1ccc2ccccc2c1)C(=O)N[C@@H](CCC(N)=O)C(N)=O)[C@H](C)OP(=O)(O)O (Ac-K(Biotin)AA[Cha][alloThr(PO3H2)][NMeA][2Nal]Q-NH2)
IC50 [1]: 7 µM

CC(=O)N[C@@H](CCCCNC(=O)CCCC[C@@H]1SC[C@@H]2NC(=O)N[C@@H]21)C(=O)N[C@@H](C)C(=O)N[C@@H](C)C(=O)N[C@@H](Cc1ccc(-c2ccccc2)cc1)C(=O)N[C@H](C(=O)N1CCC[C@H]1C(=O)N[C@@H](Cc1ccc2ccccc2c1)C(=O)N[C@@H](CCC(N)=O)C(N)=O)[C@H](C)OP(=O)(O)O (Ac-K(Biotin)AA[Bip][alloThr(PO3H2)]P[2Nal]Q-NH2)
IC50 [1]: 18 µM
Ki [1]: 0.0048 µM

CC(=O)N[C@@H](CCCCNC(=O)CCCC[C@@H]1SC[C@@H]2NC(=O)N[C@@H]21)C(=O)N[C@@H](C)C(=O)N[C@@H](C)C(=O)N[C@@H](Cc1csc2ccccc12)C(=O)N[C@H](C(=O)N1CCCC[C@H]1C(=O)N[C@@H](Cc1ccc2ccccc2c1)C(=O)N[C@@H](CCC(N)=O)C(N)=O)[C@H](C)OP(=O)(O)O (Ac-K(Biotin)AA[Bta][alloThr(PO3H2)][Pip][2Nal]Q-NH2)
Activity [13]: 6%
Activity [14]: 0.4%
Activity [15]: 35%
Activity [16]: 0.3%
IC50 [1]: 0.21 µM
Ki [1]: 0.183 µM
Activity [17]: 100%
Activity [18]: 5.7%
Activity [19]: 0.4%
Activity [20]: 0.2%
Activity [21]: 100%

CC(=O)N[C@@H](CCCCNC(=O)CCCC[C@@H]1SC[C@@H]2NC(=O)N[C@@H]21)C(=O)N[C@@H](C)C(=O)N[C@@H](C)C(=O)N[C@@H](Cc1csc2ccccc12)C(=O)N[C@H](C(=O)N1CCC[C@H]1C(=O)N[C@@H](Cc1ccc2ccccc2c1)C(=O)N[C@@H](CCC(N)=O)C(N)=O)[C@H](C)OP(=O)(O)O (Ac-K(Biotin)AA[Bta][alloThr(PO3H2)]P[2Nal]Q-NH2)
IC50 [1]: 20 µM
